Where no end group is shown, it is not given here.
Molecular target: ACE1 (Homo sapiens, UniProt P12821)
Assay: In vitro ACE1 inhibition assay
Format: biochemical
In short: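 Commercial WST colorimetric kit, run per the manufacturer's instructions. Test peptides were diluted in PBS to 0.01–100 µM and mixed with substrate buffer and enzyme working solution, then incubated 1 h at 37 °C. Indicator working solution was added for 5 min at room temperature, and absorbance was read at 450 nm. Blanks with and without enzyme were included. Assays were run in triplicate, and IC50 was obtained by nonlinear regression of inhibition against concentration.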

ACE1, sequence (P12821 30-1306): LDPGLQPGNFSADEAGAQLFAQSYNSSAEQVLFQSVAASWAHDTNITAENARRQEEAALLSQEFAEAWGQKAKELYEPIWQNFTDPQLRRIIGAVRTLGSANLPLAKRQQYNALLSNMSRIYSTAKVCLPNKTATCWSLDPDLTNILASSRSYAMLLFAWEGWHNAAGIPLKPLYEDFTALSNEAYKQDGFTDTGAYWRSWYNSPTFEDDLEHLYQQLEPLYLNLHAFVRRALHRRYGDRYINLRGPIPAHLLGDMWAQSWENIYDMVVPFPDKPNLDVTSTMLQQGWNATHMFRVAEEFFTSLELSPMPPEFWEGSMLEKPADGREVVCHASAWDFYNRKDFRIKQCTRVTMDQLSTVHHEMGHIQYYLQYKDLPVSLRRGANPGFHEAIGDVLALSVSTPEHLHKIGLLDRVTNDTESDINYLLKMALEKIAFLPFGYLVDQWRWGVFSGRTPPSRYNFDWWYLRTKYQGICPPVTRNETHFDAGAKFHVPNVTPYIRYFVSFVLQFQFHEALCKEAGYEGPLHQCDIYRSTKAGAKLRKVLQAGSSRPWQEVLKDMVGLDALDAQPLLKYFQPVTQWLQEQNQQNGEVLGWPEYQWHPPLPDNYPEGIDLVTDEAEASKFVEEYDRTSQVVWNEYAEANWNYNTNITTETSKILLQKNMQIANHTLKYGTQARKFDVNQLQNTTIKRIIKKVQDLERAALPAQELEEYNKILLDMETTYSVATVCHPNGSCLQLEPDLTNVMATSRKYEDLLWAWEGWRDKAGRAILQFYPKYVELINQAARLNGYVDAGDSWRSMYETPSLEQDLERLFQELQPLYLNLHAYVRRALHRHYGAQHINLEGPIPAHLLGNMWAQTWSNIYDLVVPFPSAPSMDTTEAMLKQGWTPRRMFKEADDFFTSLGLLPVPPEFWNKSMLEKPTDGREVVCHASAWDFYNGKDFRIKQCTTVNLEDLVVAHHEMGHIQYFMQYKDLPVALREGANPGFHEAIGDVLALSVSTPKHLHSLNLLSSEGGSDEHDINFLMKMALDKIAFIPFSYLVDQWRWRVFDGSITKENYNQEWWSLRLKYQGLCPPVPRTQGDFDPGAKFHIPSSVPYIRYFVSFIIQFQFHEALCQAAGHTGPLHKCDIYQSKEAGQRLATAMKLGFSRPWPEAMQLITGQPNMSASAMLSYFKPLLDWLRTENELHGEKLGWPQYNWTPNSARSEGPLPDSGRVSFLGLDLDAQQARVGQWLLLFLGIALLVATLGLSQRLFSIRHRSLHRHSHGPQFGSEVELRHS

Molecule | IC50
CC(C)C[C@H](NC(=O)[C@H](Cc1ccccc1)NC(=O)[C@H](CCCCN)NC(=O)[C@H](Cc1ccccc1)NC(=O)[C@H](CC(N)=O)NC(=O)[C@@H](NC(=O)[C@@H]1CCCN1)C(C)C)C(=O)N[C@@H](CO)C(=O)N[C@@H](Cc1cnc[nH]1)C(=O)O [Hp-F, Hemopressin-F] | 6.22 ± 0.44 µM
CC(C)C[C@H](NC(=O)[C@H](CC(C)C)NC(=O)[C@H](CCCCN)NC(=O)[C@H](Cc1ccccc1)NC(=O)[C@H](CC(N)=O)NC(=O)[C@@H](NC(=O)[C@@H]1CCCN1)C(C)C)C(=O)N[C@@H](CO)C(=O)N[C@@H](Cc1c[nH]cn1)C(=O)O [Hp-L, Hemopressin-L] | 3.86 ± 0.87 µM
RVDPVNFKFLSH [RVD-Hp-F, RVD-Hemopressin-F] | 12.4 ± 2.92 µM
RVDPVNFKLLSH [RVD-Hp-L, RVD-Hemopressin-L] | 2.52 ± 0.11 µM
VDPVNFKFLSH [VD-Hp-F, VD-Hemopressin-F] | 10.8 ± 0.79 µM
VDPVNFKLLSH [VD-Hp-L, VD-Hemopressin-L] | 4.54 ± 0.83 µM
